This is a sample that favours compounds with a hit; in the whole collection about 3.5% have one here.
DENV2 CPE = protects cells from dengue virus 2 cytopathic effect | AID 651640 | DENV2-infected cells, cytopathic effect rescue, plate reader | CPE inhibition, % at 9.99 µM | 350,000 tested, 1.7% active; in the data active means CPE inhibition above about 20%, passing the limit was not always enough; tested in BHK-21 cells
FN deposit inh = fibronectin deposition inhibition | AH1F fibroblasts, Alexa488-fibronectin deposition fluorescence, overnight | inhibition, % at 12.6 µM | 350,000 tested, 0.086% active | AID 743247;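 active means mean inhibition across replicates of 30% or more, regardless of how many single replicates reach that level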
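material = AH1F fibroblast monolayer depositing Alexa488-labelled fibronectin into matrix | amount = 10000 AH1F cells/well | buffer or medium = DMEM plus 2% serum, read in PBS | incubation = 1 h cell adhesion before compound, then overnight fibronectin incubation | detection = fluorescence at 485 nm excitation, 525 nm emission | evaluation = percent inhibition as loss of matrix-bound fibronectin fluorescence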
PglD inh = blocks C. jejuni PglD acetyltransferase activity; 360,000 tested, 0.098% active; purified PglD enzyme, DTNB colorimetric CoA detection; inhibition, % at 12.5 µM; in the data active means inhibition above about 16%, passing the limit was not always enough
PGC1a acetyl inh = lowers PGC1a acetylation signal in U2OS cells | 350,000 tested, 0.17% active | inhibition, % at 15.6 µM | AlphaScreen anti-acetyl-lysine; with virally co-expressed GCN5 acetyltransferase;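 active means every replicate shows inhibition of at least 40%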
rRNA inh HTS = inhibitors of bacterial rRNA selective over humanized ribosomes; E. coli WT GFP vs humanized-ribosome RFP mutants, fluorescence, 24 h; stronger effect = lower value; DMSO median 0, no signal -100; 350,000 tested, 1.6% active; GFP signal change (wild-type ribosome), % (no concentration beside the values); AID 720706;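 active means significant combined selectivity score with lowered wild-type GFP, culture density cut under 30%, mutant RFP and density less affected; inactive means any of these conditions unmet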
Env fusion inh = inhibitors of HIV Env-mediated cell fusion | HeLa-JRFL Env/CEM21 cell fusion, luciferase | inhibition, % at 12.3 µM | 360,000 tested, 1.1% active;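 active means mean replicate inhibition score of at least 50 and every replicate individually at or above 50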
Hits are given with their value; . = inactive; ? = inconclusive; / = no result shown; ! = repeats disagree; [ ] = another dose, or the depositor's remark.

SMILES | DENV2 CPE | FN deposit inh | PglD inh | PGC1a acetyl inh | rRNA inh HTS | Env fusion inh
O=C(C[C@@H]1C[C@@H]2c3cc(NS(=O)(=O)c4ccccc4)ccc3O[C@@H]2[C@H](CO)O1)NC1CCCCC1 | . | . | . | . | . | .
CCNC(=O)[C@H]1[C@H](CO)[C@H]2Cn3c(cccc3=O)[C@@H]1N2CCC(F)(F)F | . | / | . | / | . | /
N#Cc1ccc(C(C(=O)NCc2ccccc2)n2c(=O)c(-c3cc4ccccc4[nH]3)nc3ccccc32)cc1 (stereo not given) | . | . | / | / | . | ?
C/C(=N\Nc1cc(-c2ccccc2)nc(-c2ccccc2)n1)c1ccc(O)c(C)c1 | . | . | . | / | . | /
CC[C@@]12C(=O)N(c3cccc(F)c3)C(=O)N1[C@H](c1ccc(OC)cc1)[C@@H]1C(=O)N(C(C)(C)C)C(=O)[C@@H]12 | . | . | . | / | . | .
C[C@@H]1CCCCO[C@H](CN(C)Cc2ccc(Cl)c(Cl)c2)[C@H](C)CN([C@@H](C)CO)C(=O)c2cc(NS(=O)(=O)c3ccccc3)ccc2O1 | 32 | / | . | . | . | 57[16.7 µM]
COc1ccc(Oc2cc(NN3CCCCC3)c([N+](=O)[O-])cc2[N+](=O)[O-])cc1OC | 38.5 | . | . | . | . | .
COc1cc(/C=C(/C#N)C(=O)NCc2ccccc2)cc(OC)c1OC | 67.3 | . | . | . | . | .
Cc1cccc(C)c1NC(=O)CCCSc1nnc(-c2ccc(Cl)cc2)n1-c1ccccc1 | . | . | / | / | / | 79
NC(=O)C1CCN(C(=O)C2CC(=O)N(c3ccc4c(c3)OCCO4)C2)CC1 (stereo not given) | 24 | . | . | / | . | /
CC(C)C(=O)Nc1ccc2c(c1)C(=O)N(C)[C@H]1CC[C@H](CC(=O)Nc3ccccc3F)O[C@@H]1CO2 | 77.9 | . | . | . | . | .
Cc1ccc(-c2cnc3c(c2)C(=O)N([C@H](C)CO)C[C@H](C)[C@H](CN(C)C(=O)Cc2ccccc2)O3)cc1 | 76 | / | . | . | . | .
CCCCCCCCN1C(=O)[C@H](CC(=O)NCc2ccc(OC)c(OC)c2)C[C@@]2(C(=O)OCC)CCCC=C12 | . | . | / | / | . | 69.7
C[C@@H]1CCCCO[C@@H](CN(C)C(=O)Nc2cccc3ccccc23)[C@H](C)CN([C@@H](C)CO)C(=O)c2cc(NC(=O)C3CCCCC3)ccc2O1 | . | / | . | . | . | .
Cc1noc(C)c1NC(=O)N(C)C[C@@H]1Oc2ncc(C#CC(C)C)cc2C(=O)N([C@@H](C)CO)C[C@H]1C | . | . | . | . | . | .
CCC(=O)Nc1ccc2c(c1)OC[C@@H](C)N(C(=O)Cc1cccnc1)C[C@@H](C)[C@H](OC)CN(C)C2=O | 27 | . | . | . | . | /
CCCC(=O)Nc1ccc2c(c1)OC[C@H](C)N(C(=O)c1ccccn1)C[C@H](C)[C@@H](OC)CN(C)C2=O | . | . | . | . | . | /
COc1ccc2cc(C[C@@H]3CC[C@@H](CO)O3)ccc2c1 | . | . | . | . | -23 | .
CC(C)NC(=O)N(C)C[C@H]1Oc2c(NC(=O)c3ccncc3)cccc2C(=O)N([C@H](C)CO)C[C@@H]1C | . | . | . | . | . | /
C[C@H]1CCC/C=C/[C@@H]2C[C@H](O)C[C@H]2[C@H](O)[C@H](S(=O)c2ccc(O)cc2)CC(=O)O1 (stereo not given in full) | . | . | / | 66.3 | . | .
C[C@@H]1CCCCO[C@H](CN(C)S(=O)(=O)c2ccc(F)cc2)[C@@H](C)CN([C@H](C)CO)C(=O)c2cc(NC(=O)NC3CCCCC3)ccc2O1 | . | . | . | . | . | .
CC(=O)C1=C(C)N(Cc2ccccc2)C(=O)N[C@@H]1c1cccc(C(F)(F)F)c1 | . | . | . | . | -20.7 | .
CCCC#Cc1ccc2c(c1)O[C@@H](CN(C)CC1CCCC1)[C@H](C)CN([C@H](C)CO)S2(=O)=O | 60.2 | / | / | . | . | /
C=CCC12C=C(OC)C(=O)OC(OC)(C1O)[C@H](c1ccc3c(c1)OCO3)[C@H]2C (stereo not given in full) | . | / | . | . | . | /
CO[C@@H]1CN(C)C(=O)c2cc(NC(=O)C3CCCC3)ccc2OC[C@H](C)NC[C@H]1C | . | . | . | / | . | /
Cc1cccc(C)c1NC(=S)N(Cc1cccs1)C1CCCC1 | . | . | / | . | . | .
COc1cc(CSc2nnnn2-c2ccc(C)cc2)cc(OC)c1OC | / | . | . | . | / | 95.2
N#C[C@@H]1N[C@@H](CO)[C@H]1c1ccc(C#CC2CCCC2)cc1 | 21 | . | . | . | . | .
